Bioassay records: PubChem, several laboratories
Only some compounds are listed: those with a hit (about 4.8% of all), similar ones and a draw of the others.
Efflux pump inh: inhibitors of Candida efflux pumps in yeast, primary screen, S. cerevisiae, Nile Red, multiplex; inhibition, % at 10 µM; S. cerevisiae Candida pump triplex; actives 0.44% (n = 330,000);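 active = plate passing quality check with inhibition over a set limit, or well fluorescence over plate mean plus 4 SD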;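 also: Nile Red retained in pooled yeast measured as flow cytometry median fluorescence; higher means more Nile Red kept so more efflux inhibition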
T cruzi repl: inhibitors of intracellular T. cruzi growth, primary screen, luminescence, NIH3T3 host cells | actives 1.4% (n = 300,000) | inhibition, % (no concentration beside the values) | T. cruzi beta-gal in NIH3T3, 90 h;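 active = mean inhibition across valid replicates above about 55%, limit read from the data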;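 also: signal also drops with host cell toxicity which is not excluded here; higher percent means less beta-gal luminescence so fewer parasites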
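assay system = mouse NIH/3T3 fibroblasts infected with β-gal-expressing T. cruzi Tulahuen C4 | input = 5,000 NIH/3T3 host cells per well | buffer or medium = DMEM plus 2% FBS | timing = 3 h host attachment, then at least 90 h co-culture | measured by = GalScreen luminescence, 60 min | evaluation = luminescence reflecting intracellular parasite burden, expressed as percent inhibition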
CSC inhib: cancer stem cell viability inhibitors, primary screen, luminescence | cancer stem cell-like cells viability | inhibition, % at 7.5 µM | actives 1.1% (n = 300,000); in the data active = inhibition above about 75%; tested in HMLE shEcad cells
Beta apoptosis: inhibitors of cytokine-induced beta cell apoptosis, primary screen, luminescence; actives 0.8% (n = 300,000); INS-1E cytokine-induced death, ATP luminescence, 48 h; percent of positive-control rescue, neutral wells zero; protection from apoptosis, % (no concentration beside the values);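 active = Every replicate reaches about 75%, or at least half do and their mean reaches it too, limit read from the data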;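 also: higher means more ATP so stronger rescue from cytokine killing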
Mot1-301 SUMO: yeast Mot1-301 growth rescue at high temperature, primary screen, SUMOylation pathway inhibitor project, S. cerevisiae, ATP luminescence, 38.5C; S. cerevisiae Mot1-301 growth rescue; percent above DMSO median, 100 means doubled; AID 2716, 2010; growth rescue, % at 18.8 µM; actives 1% (n = 320,000);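 active = every valid replicate shows activation above 250% relative to neutral control wells; inactive = the rest, any valid replicate at or below 250%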
WT yeast gro inh: growth inhibition of WT strain, primary screen, mitochondrial fusion inhibitor project, WT and mutant strains, chemical genetic; mitochondrial fusion phenotypic screen; inhibition, % at 10 µM; actives 2.1% (n = 190,000); in the data active = inhibition above about 58%; tested in S. cerevisiae
Cmpd fluor yeast: counter-screen for efflux pump inhibitors: compound fluorescence | S. cerevisiae AD/pABC3, flow cytometry | actives 4% (n = 1,700) | fluorescence ratio to DMSO, % at 10 µM | shares compounds with Efflux pump inh;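 active = fluorescence ratio to DMSO above its plate's cutoff, the plate mean ratio plus 5 SD, cut at about 210% in these data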;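 also: unstained yeast with no Nile Red so the signal is compound autofluorescence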
Mdr1 pump inh: inhibitors of Candida albicans Mdr1 efflux, confirmation, flow cytometry, singleplex, Cherry Pick1 set. actives 1% (n = 1,700). S. cerevisiae AD/CaMDR1, Nile Red efflux. shares compounds with Efflux pump inh. inhibition, % at 10 µM; in the data active = inhibition above about 26%;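 also: higher means more Nile Red retained so more efflux inhibition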
Cdr2 pump inh: inhibitors of Candida albicans Cdr2 efflux pump, confirmation, S. cerevisiae AD/CaCDR2, flow cytometry, cherry pick 1, singleplex; shares compounds with Efflux pump inh; Nile Red retention; Nile Red retention ratio vs DMSO, % at 10 µM; actives 4% (n = 1,700); in the data active = Nile Red retention ratio vs DMSO above about 190%;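 also: higher ratio means more blocking of Cdr2 efflux of the dye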
Cdr1 pump inh: inhibitors of Candida albicans Cdr1 efflux pump, confirmation, S. cerevisiae AD/CaCDR1, flow cytometry, cherry pick 1, singleplex; inhibition, % at 10 µM; Nile Red efflux; shares compounds with Efflux pump inh; actives 1% (n = 1,700);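 active = inhibition above the screen-wide mean plus twice its standard deviation, cut at about 32% in these data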
Of the large screens only hits and unclear results are named; the others gave an inactive call (follow-up assays come after a bar, where shown).

N/C(=N\OC(=O)Cc1ccccc1)c1ccccc1Cl	none | Cmpd fluor yeast inactive | Mdr1 pump inh inactive | Cdr2 pump inh inactive | Cdr1 pump inh inactive
CCNc1ccc(Br)cc(C(=O)/C=C/c2ccc(Cl)cc2Cl)c1=O	none
CC(C)(C)OC(=O)N[C@@H](Cc1ccccc1)C(=O)NCC1CCC(C(=O)O)CC1 (stereo not given in full)	none (no result: WT yeast gro inh)
Cn1cc(Br)c(C(=O)NNC(=O)c2ccc(Cl)cc2)n1	Efflux pump inh 8.9 | Cmpd fluor yeast inactive | Mdr1 pump inh inactive | Cdr2 pump inh inactive | Cdr1 pump inh inactive
CCOC(=O)CSc1c(-c2ccc(Cl)cc2)[nH]c2ccccc12	none
Cn1cc(Br)c(C(=O)Nc2sc3c(c2C#N)CCC3)n1	none (no result: WT yeast gro inh) | Cmpd fluor yeast inactive | Mdr1 pump inh inactive | Cdr2 pump inh inactive | Cdr1 pump inh inactive
Cc1ccc(-c2nnc(SCC#CCOC(=O)c3ccco3)o2)cc1	none (no result: Beta apoptosis)
CCCN(CC(=O)Nc1ccccc1OC)C(=O)Cc1ccc2c(c1)CCC2	none (no result: T cruzi repl, CSC inhib, WT yeast gro inh)
O=C(O)CCCC(=O)Nc1nc(-c2ccc(F)cc2)cs1	none
O=C(Cn1cc([N+](=O)[O-])cn1)N1CCN(Cc2ccc3c(c2)OCO3)CC1	none (no result: WT yeast gro inh)
Cc1ccc(CNC(=O)c2cc(-c3ccccc3C)nn2CC2CC(c3cccnc3)=NO2)cc1 (stereo not given)	none (no result: T cruzi repl, CSC inhib, WT yeast gro inh)
CCOc1ccccc1OCC(=O)Nc1nnc(COC)s1	none | Cmpd fluor yeast inactive | Mdr1 pump inh inactive | Cdr2 pump inh inactive | Cdr1 pump inh inactive
O=S(=O)(Nc1cccc(S(=O)(=O)N2CCCC2)c1)c1cccs1	none (no result: T cruzi repl, WT yeast gro inh)
COc1cc(OC)cc(C(=O)Nc2sc3c(c2C(N)=O)CCC3)c1	Efflux pump inh 1.4 (no result: WT yeast gro inh) | Cmpd fluor yeast inactive | Mdr1 pump inh inactive | Cdr2 pump inh inactive | Cdr1 pump inh inactive
Cn1cc([N+](=O)[O-])c(C(=O)Nc2sc3c(c2C#N)CCC3)n1	none (no result: WT yeast gro inh) | Cmpd fluor yeast inactive | Mdr1 pump inh inactive | Cdr2 pump inh inactive | Cdr1 pump inh inactive
CC(=O)c1ccc(N(C(=O)c2csnn2)C(C(=O)NC(C)(C)C)c2cccs2)cc1 (stereo not given)	none
Cc1ccc(CNC(=O)c2cc(-c3ccccc3)nn2CC2CC(c3cccnc3)=NO2)cc1 (stereo not given)	Efflux pump inh 0.8 (no result: WT yeast gro inh) | Cmpd fluor yeast inactive | Mdr1 pump inh inactive | Cdr2 pump inh inactive | Cdr1 pump inh inactive
CCOC(=O)C(=CNc1cccnc1Oc1ccc(C)c2c1CCC2)C(=O)OCC	none (no result: WT yeast gro inh)
Cc1cc(NC(=O)CCC(=O)N(Cc2ccco2)C(C(=O)NC2CCCCC2)c2ccccc2)no1 (stereo not given)	none | Cmpd fluor yeast inactive | Mdr1 pump inh inactive | Cdr2 pump inh inactive | Cdr1 pump inh inactive
CCOc1cccc(N(C(=O)CCC(=O)Nc2cc(C)on2)C(C(=O)NC(C)(C)C)c2ccc(OC)cc2)c1 (stereo not given)	Efflux pump inh 0.5 (no result: CSC inhib, WT yeast gro inh) | Cmpd fluor yeast inactive | Mdr1 pump inh inactive | Cdr2 pump inh inactive | Cdr1 pump inh inactive
COc1ccc(/C=C2/SC(c3ccc(C)cc3)=NC2=O)cc1OC	none
COc1ccc(/C=C2\SC(c3ccc(C)cc3)=NC2=O)cc1OC	Efflux pump inh 0.8 | Cmpd fluor yeast inactive | Mdr1 pump inh inactive | Cdr2 pump inh inactive | Cdr1 pump inh inactive
O=C(Oc1c(-c2ccccc2)c(=O)n2c3c(cccc13)CC2)c1ccco1	none (no result: WT yeast gro inh) | Cmpd fluor yeast inactive | Mdr1 pump inh inactive | Cdr2 pump inh inactive | Cdr1 pump inh inactive
O=C(CSc1ccc(Br)cc1)N1CCN(S(=O)(=O)c2ccccc2)CC1	Efflux pump inh 2.0 (no result: WT yeast gro inh) | Cmpd fluor yeast inactive | Mdr1 pump inh inactive | Cdr2 pump inh inactive | Cdr1 pump inh inactive
CCc1nnc(NC(=O)COc2ccc3ccccc3c2)s1	none (no result: WT yeast gro inh) | Cmpd fluor yeast inactive | Mdr1 pump inh inactive | Cdr2 pump inh inactive | Cdr1 pump inh inactive
Cc1cccc2sc(NC(=O)C3CC3)nc12	none (no result: CSC inhib, Beta apoptosis, WT yeast gro inh)
COc1ccc(Cn2c(C(C)C)nc3sc4ccccc4c(=O)c3c2=O)cc1	none (no result: WT yeast gro inh)
CS(=O)(=O)c1ccccc1C(=O)N(CCc1ccccc1)Cc1ccccc1	none (no result: WT yeast gro inh)
CCC1(c2ccc(Cl)cc2)NC(=S)N(c2ccccc2)N1 (stereo not given)	none
Cc1cc(Cl)c2oc(C(=O)NCC(C)(C)N3CCOCC3)c(C)c2c1	Efflux pump inh 0.6 (no result: WT yeast gro inh) | Cmpd fluor yeast inactive | Mdr1 pump inh inactive | Cdr2 pump inh inactive | Cdr1 pump inh inactive
CC(=O)N1CCN(c2ccc(NC(=S)NC(=O)c3ccccc3)cc2)CC1	Efflux pump inh 5.8 | Cmpd fluor yeast inactive | Mdr1 pump inh inactive | Cdr2 pump inh inactive | Cdr1 pump inh inactive
Cc1cc(NC(=O)CCC(=O)N(Cc2ccco2)C(C(=O)NC2CCCC2)c2ccccc2C)no1 (stereo not given)	none | Cmpd fluor yeast inactive | Mdr1 pump inh inactive | Cdr2 pump inh inactive | Cdr1 pump inh inactive
COc1ccc(S(=O)(=O)N2CCOC2CNC(=O)C(=O)NCc2ccc3c(c2)OCO3)cc1OC (stereo not given)	none (no result: WT yeast gro inh) | Cmpd fluor yeast inactive | Mdr1 pump inh inactive | Cdr2 pump inh inactive | Cdr1 pump inh inactive
CNC(=O)Nc1cccc(C(F)(F)F)c1	none
CC(=O)CC(=O)Nc1ncccn1	none
COC(=O)Cn1cc(/C=C/c2cc[n+](C)cc2)c2ccccc21	none (no result: WT yeast gro inh) | Cmpd fluor yeast inactive | Mdr1 pump inh inactive | Cdr2 pump inh inactive | Cdr1 pump inh inactive
Cc1cc(=O)oc2cc(OCC(=O)NCCc3ccccc3)ccc12	none (no result: WT yeast gro inh)
Cc1ccccc1NC(=O)c1ccc(NC(=O)c2ccco2)cc1	none | Cmpd fluor yeast inactive | Mdr1 pump inh inactive | Cdr2 pump inh inactive | Cdr1 pump inh inactive
